Compounds with a hit are over-represented: about 2.4% of the library has one in this group of screens.
CASP6 VEID inh – blocks human caspase-6 cleavage activity; P55212; purified caspase-6, Z-VEID-R110 cleavage fluorescence; inhibition, % at 12.5 µM; 350,000 compounds, 0.53% hits; AID 686996;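 active means mean inhibition across replicates at least about 35%, with every replicate also reaching that limit, limit read from the data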;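 further: 0% = median of neutral control wells and 100% = no fluorescence left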
Target sequence (P55212 24-179 limits assumed): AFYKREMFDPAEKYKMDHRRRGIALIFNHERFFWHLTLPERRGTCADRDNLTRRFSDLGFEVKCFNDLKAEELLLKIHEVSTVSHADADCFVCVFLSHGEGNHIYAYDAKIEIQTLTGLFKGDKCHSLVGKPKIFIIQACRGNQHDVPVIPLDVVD
Target sequence (P55212 194-293 limits assumed): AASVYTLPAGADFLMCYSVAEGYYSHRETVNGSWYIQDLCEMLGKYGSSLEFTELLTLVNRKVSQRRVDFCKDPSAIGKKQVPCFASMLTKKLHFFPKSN
ERAP1 inh – ERAP1 (human) enzyme inhibition | 340,000 compounds, 0.15% hits | recombinant ERAP1, Leu-AMC fluorescence, 60 min | inhibition, % at 10.7 µM | Q9NZ08 | AID 652197;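 active means mean replicate inhibition of at least 30%, or all replicates individually reaching that 30% level; inactive means mean below 30% and not every replicate reaching it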;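 further: 0% = neutral control wells and 100% = L-leucinethiol positive control wells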
S100A4 inh HTS – blocks human S100A4 binding to myosin IIA peptide | P26447 | S100A4/TAMRA-MyoIIA peptide fluorescence polarization | inhibition, % at 10.7 µM | 360,000 compounds, 0.14% hits | AID 652163;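 active means mean inhibition of at least 70% across replicates, with every replicate also reaching that level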
Target sequence (P26447 whole entry, looked up): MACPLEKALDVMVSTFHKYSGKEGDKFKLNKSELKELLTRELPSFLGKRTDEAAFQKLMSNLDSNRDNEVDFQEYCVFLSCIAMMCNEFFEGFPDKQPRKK
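System – human S100A4 monomer protein, biochemical binding assay · Buffer or medium – Calcium-containing HEPES buffer, pH 7.2 · Timing – 5 min between mix addition and reading · Also added – TAMRA-labelled myosin IIA heavy-chain peptide probe, 5 nM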
ARNT TACC3 PPI – disrupts binding between human ARNT and TACC3; AlphaScreen His-ARNT PAS-B/GST-TACC3 binding, luminescence; TACC3 fragment carries E629A point mutation; inhibition, % at 9.99 µM; 390,000 compounds, 0.66% hits; Q9Y6A5;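 active means mean inhibition of replicates at least 50% and at least half of replicates each reaching 50%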;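 further: 0% = complete ARNT plus TACC3 wells and 100% = ARNT alone without TACC3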
Ecoli rRNA inh – inhibits bacterial ribosomal RNA function over humanized ribosomes; E. coli WT GFP vs humanized-ribosome RFP mutants, fluorescence, 24 h; hits give low values; DMSO median 0, no signal -100; AID 720706; 350,000 compounds, 1.6% hits; GFP signal change (wild-type ribosome), % (test concentration not listed);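 active means significant combined selectivity score with lowered wild-type GFP, culture density cut under 30%, mutant RFP and density less affected; inactive means any of these conditions unmet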
PGC1a acetyl inh – PGC1a acetylation modulation, inhibitor mode; inhibition, % at 15.6 µM; 350,000 compounds, 0.17% hits; U2OS PGC1a acetylation, AlphaScreen anti-acetyl-lysine; with virally co-expressed GCN5 acetyltransferase;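 active means every replicate shows inhibition of at least 40%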;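 further: 0% = neutral control wells and 100% = positive control wells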
The depositor's hits bear a star; ? = inconclusive; · = no result given; + = active, no number.

SMILES | CASP6 VEID inh | ERAP1 inh | S100A4 inh HTS | ARNT TACC3 PPI | Ecoli rRNA inh | PGC1a acetyl inh
C[n+]1c2ccccc2nc2ccc(NCCO)cc21 | 83* | 6 | 192* | 43 | -1 | ·
COCCOC(=O)c1c(N)n(Cc2ccco2)c2nc3ccccc3nc12 | · | · | · | 62* | · | 12
C[C@]12CCC(=O)C=C1CCC1C2CC[C@@]2(C)C1CC[C@@H]2O (some centres not stated) | -3 | -1 | 2 | -2 | -52 | 5
O=C(O)[C@@H]1[C@@H](CO)[C@@H]2Cn3c(ccc(C4=CCCC4)c3=O)[C@H]1N2C(=O)Cc1ccccn1 | 3 | 1 | 2 | 1 | 1 | ·
N#Cc1cccc(-c2ccc([C@H]3[C@H]4CN(C(=O)Cc5ccncc5)CCCCN4[C@H]3CO)cc2)c1 | 3 | -2 | -17 | 9 | 0 | 3
C=C1C(=O)OC2CC(C)C3C=CC(=O)C3(C)C(O)C12 (configuration not stated) | · | · | · | 19 | · | ?
CCC1CN2CCc3cc(OC)c(OC)cc3C2CC1CC1NCCc2c1[nH]c1ccc(O)cc21 (configuration not stated) | -10 | 3 | -7 | 11 | 0 | 70*
CNC(=O)OCc1n(C)cc[n+]1C | -3 | 84* | -2 | -1 | 14 | ·
COC(=O)[C@H]1[C@H](CO)[C@H]2Cn3c(ccc(-c4ccccc4)c3=O)[C@@H]1N2C(=O)c1ccccc1F | · | 2 | · | -2 | -2 | ·
CCN(CC)P(=O)(Oc1ccccc1)Oc1ccccc1 | 3 | 2 | -10 | 0 | -32* | -9
CC1(C)CC(=O)C(C2(O)C(=O)NC(=O)NC2=O)=C(O)C1 | · | · | · | 23* | · | 0
CC(C)c1ccc(C(c2c(O)c3ccccc3oc2=O)c2c(O)c3ccccc3oc2=O)cc1 | 66* | 0 | 0 | · | 3 | ·
CCC(CO)NC(=O)C1C=C2c3cccc4[nH]cc(c34)CC2N(C)C1 (configuration not stated) | 48* | 3 | 16 | 11 | -36 | 4
CCCN1[C@@H]2Cn3c(ccc(-c4ccc(OC)cc4)c3=O)[C@H]1[C@@H](C(=O)OC)[C@@H]2CO | 1 | 1 | 8 | -1 | 0 | ·
CNc1ccc2nc3ccccc3[n+](C)c2c1 | 95* | 5 | + | 68* | -13 | ·
CC[C@@H](CO)NC(=O)[C@@H]1C=C2c3cccc4[nH]cc(c34)C[C@H]2N(C)C1 | 62* | 1 | 24 | 10 | · | -7
COC(=O)[C@@H]1[C@@H](CO)[C@@H]2Cn3c(ccc(-c4cccc(OC)c4)c3=O)[C@H]1N2C(=O)c1cnccn1 | 0 | 4 | 1 | -6 | -2 | -3
C=CCN1[C@@H]2CN(C(C)=O)C[C@H]1C2c1ccccc1 (some centres not stated) | · | · | · | · | 0 | ·
O=C(O)[C@H]1[C@H](CO)[C@H]2Cn3c(ccc(C4=CCCC4)c3=O)[C@@H]1N2C(=O)Cc1ccccn1 | 2 | 0 | 6 | -2 | 2 | ·
C=CCN1CC[C@@]2(C)c3cc(O)ccc3CC1[C@@H]2C | -6 | -5 | 0 | -5 | · | 1
Cc1cccc(S(=O)(=O)N2[C@@H]3Cn4c(ccc(-c5ccncc5)c4=O)[C@H]2[C@@H](C(=O)O)[C@@H]3CO)c1 | 4 | 13 | 9 | -13 | 4 | ·
CN1CC[C@@]2(C)c3cc(O)ccc3N(C)C2O1 (some centres not stated) | · | · | · | 30* | · | -1
CSCCC(c1nnnn1Cc1ccccc1)N1CCC(n2c(=O)[nH]c3ccccc32)CC1 (configuration not stated) | 5 | 0 | 2 | · | -10 | 7
C/C=C/c1ccc(C2[C@@H]3CN(C(=O)C4CCOCC4)C[C@H]2N3)cc1 (some centres not stated) | 2 | 1 | 4 | · | 3 | 3
O=c1c2ccccc2nc(/C=C\c2ccccc2[N+](=O)[O-])n1-c1ccccc1O | 2 | 9 | -2 | 4 | -29* | -14
SMILES | CASP6 VEID inh | ERAP1 inh | S100A4 inh HTS | ARNT TACC3 PPI | Ecoli rRNA inh | PGC1a acetyl inh
CC1=CC(=O)OC2CC3OC4C[C@@H](C)C5OC6CC7O[C@]8(C)C/C=C\C9OC%10CC%11OC(CC(C)C%12OCCO%12)CC(O)[C@]%11(C)OC%10CC9OC8C[C@]7(C)O[C@]6(C)CCC5OC4C[C@]3(C)OC12 (some centres not stated) | · | · | · | -1 | · | -4
C[C@]12CCC(=O)C=C1CC[C@@H]1C2[C@H](O)C[C@]2(C)C(=O)CCC12 (some centres not stated) | 1 | -3 | -7 | 5 | -26* | -3
CCN1[C@@H]2Cn3c(ccc(-c4cccc(C(=O)N(C)C)c4)c3=O)[C@H]1[C@@H](C(=O)OC)[C@@H]2CO | 0 | -2 | -26 | -3 | 2 | ·
O=C(COC(=O)c1cccc(O)c1)Nc1ccc(Cl)cc1C(=O)c1ccccc1 | 2 | 2 | -6 | 3 | -23* | ·
O=[N+]([O-])c1ccc(N(CCO)CCO)c2c1no[n+]2[O-] | -6 | 16 | 16 | · | -39 | 31
O=C1NC(=O)N(Cc2ccccc2)C(=O)/C1=C\C=C\c1ccco1 | 60* | 16 | -4 | -5 | 4 | -9
C[C@@H]1CN([C@@H](C)CO)C(=O)c2c(c3ccccc3n2C)-c2ccccc2CO[C@H]1CN(C)C(=O)Oc1ccccc1 | -1 | -4 | 7 | · | -4 | ·
C[N+](C)(C)CC1CCCC1=O (configuration not stated) | 0 | 80* | 2 | -6 | 8 | -7
COc1ccc(/C=C2\C(=O)NC(=S)N(C)C2=O)cc1C | 46* | 34* | -4 | 55* | 12 | 11
COc1ccc(C(CC(C)=O)c2c(O)c3ccccc3oc2=O)cc1OC (configuration not stated) | 1 | 5 | -2 | · | -3 | ·
O=C(O)[C@@H]1[C@@H](CO)[C@@H]2Cn3c(ccc(-c4ccccc4)c3=O)[C@H]1N2C(=O)C1CCCCC1 | 2 | 1 | 3 | -6 | 0 | 10
Cc1ccc(N2C(=O)NC(=O)/C(=C\C=C\c3ccco3)C2=O)cc1C | 38* | 0 | -39 | -4 | 7 | ·
COC(=O)[C@H]1[C@H](CO)[C@H]2Cn3c(ccc(-c4ccc(F)cc4)c3=O)[C@@H]1N2C(C)=O | -5 | 0 | -10 | 0 | 1 | ·
CC(C)NC(=O)N1C[C@@H]2C(c3ccc(Br)cc3)[C@H](C1)N2CC1CC1 (some centres not stated) | · | · | · | · | 0 | ·
CN1CCN(c2ccc([N+](=O)[O-])c3no[n+]([O-])c23)CC1 | 15 | 3 | 112* | 38* | -8 | ?
